# From PubChem BioAssay
# Only some compounds are listed: those with a hit (about 1.6% of all), similar ones and a draw of the others.
# LEDGF integ inh = blocks HIV-1 LEDGF/p75-dependent DNA integration. TR-FRET IN-LEDGF/p75 DNA integration, Eu/Cy5. inhibition, % at 3.7 µM. 370,000 tested, 0.64% active. AID 743269;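 active = inhibition above the screen-wide mean plus 3 SD, cut at about 13% in these data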;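 note: signal is the Cy5 over europium emission ratio at 671 and 618 nm; 0% = plate median of compound wells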
# MBD2 DNA inh = MBD2-methylated oligo binding inhibition; Q9UBB5; TR-FRET, MBD2 binding to methylated oligonucleotide; inhibition, % at 4.4 µM; 370,000 tested, 0.31% active; AID 686964; in the data active = inhibition above about 13%
# TDP2 absorb = TDP2 (human) inhibition, absorbance primary screen | O95551 | recombinant TDP2, T5PNP hydrolysis, p-nitrophenol absorbance 415 nm | inhibition, % at 12.8 µM | 370,000 tested, 0.34% active;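 active = inhibition above the mean of all tested compounds plus 3 SD, set per campaign, cut at about 25% in these data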;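 note: 0% = DMSO with enzyme and 100% = buffer with substrate but no TDP2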
#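 Assay system: Recombinant human TDP2 | Quantity: 120 nM TDP2 per well | Incubation: 2 h at 37 °C | Signal: Epi absorbance | Evaluation: Percent inhibition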
# UHRF1 MBD2 ctr = blocks human UHRF1 binding to methylated DNA | Q96T88 | UHRF1 binding to methylated oligo, TR-FRET | inhibition, % at 4.4 µM | 370,000 tested, 0.75% active | AID 687016; in the data active = inhibition above about 21%;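 note: UHRF1 SRA domain binding a hemimethylated CpG hairpin DNA probe; 0% = median of test compound wells and 100% = reference inhibitor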
# TDP2 confirm = human TDP2 inhibition, confirmation; shares compounds with TDP2 absorb; recombinant human TDP2, absorbance read-out; inhibition, % at 12.8 µM; 1,100 tested, 22% active; in the data active = inhibition above about 25%;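 note: 0% = vehicle with enzyme and 100% = no enzyme buffer only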
# IN multimer up = HIV-1 integrase multimerization activation, counter-screen; TR-FRET HIV-1 integrase multimerization, biochemical; activation, % at 7.7 µM; 2,000 tested, 17% active; shares compounds with LEDGF integ inh; in the data active = activation above about 8.9%
# TRFRET interf = optically interferes with TR-FRET readout in LEDGF counter-screen; shares compounds with LEDGF integ inh; TR-FRET optical interference counterscreen, HIV-1 IN multimerization; inhibition, % at 7.7 µM; 2,000 tested, under 10 active; AID 1053135;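 active = inhibition above the mean over all tested compounds plus 3 SD, which no compound reached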;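 note: 0% = integrase with antibodies and DMSO and 100% = antibodies without integrase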
# IN-LEDGF confirm = confirmation of HIV-1 LEDGF/p75-dependent integration inhibitors; AID 1053136; shares compounds with LEDGF integ inh; TR-FRET LEDGF/p75-dependent HIV-1 integration, biochemical; inhibition, % at 3.7 µM; 2,000 tested, 36% active; in the data active = inhibition above about 14%
# Numbers without * were called inactive; . = no result shown.
SMILES,LEDGF integ inh,MBD2 DNA inh,TDP2 absorb,UHRF1 MBD2 ctr,TDP2 confirm,IN multimer up,TRFRET interf,IN-LEDGF confirm
Cc1ccc(C)c(N2N=C(C(=O)O)CCC2=O)c1,0.4,-10.6,-1.6,-3.4,.,.,.,.
O=c1cc(-c2ccc(F)cc2)[nH][nH]1,17.2*,-9.3,55.0*,-1.5,7.7,2.3,-11.7,16.8*
Cc1nnc(N/N=C/c2ccc(Br)cc2)n1N,46.6*,1.5,73.6*,7.7,6.0,0.1,-0.7,-3.2
O=C1C(N2CCOCC2)=C(n2nnc3ccccc32)C(=O)c2ccccc21,40.0*,-14.0,50.3*,-4.1,63.6*,3.1,-11.1,45.0*
O=C(COc1cccc2ccccc12)NNC(=O)[C@@H]1CCCC[C@@H]1C(=O)O,1.3,-0.8,-7.6,-0.9,.,.,.,.
CCOC(=O)c1c(C)oc2c1c(C=NCC1CCCO1)c(O)c1ccccc12 (stereo not given),16.9*,-4.7,28.8*,9.1,11.1,0.8,-2.9,-1.4
CC1(C)Cc2c(c(=S)nc(-c3ccccc3)n2Cc2cccnc2)CO1,1.4,-0.2,-0.5,18.6,.,.,.,.
C#CCN(C)Cc1ccccc1,0.5,3.2,15.7,-0.4,.,.,.,.
Cc1ccc(C2C(C(=O)c3cc4ccccc4o3)=C(O)C(=O)N2CCN2CCOCC2)cc1 (stereo not given),-0.4,-5.5,4.4,-0.5,.,.,.,.
COc1ccccc1CC(=O)Nc1ccc([N+](=O)[O-])cc1O,2.2,-7.0,-7.0,-2.2,.,.,.,.
Cc1nnc(N/N=C/c2cc([N+](=O)[O-])c(N3CCC(C)CC3)cc2N2CCC(C)CC2)n1N,51.6*,-6.1,53.1*,2.6,-14.2,1.5,-5.5,-2.1
Cc1cc(C)cc(OCC(=O)N(Cc2ccco2)c2c(N)n(Cc3ccccc3)c(=O)[nH]c2=O)c1,0.5,-0.9,8.7,9.6,.,.,.,.
COc1cc(NC(C)CCCN)c2ncccc2c1 (stereo not given),34.8*,-11.6,64.2*,3.0,18.0,1.6,-8.2,31.3*
CCN(CCN1CCCC1)C(=O)c1cc(COc2ccccc2SC)on1,0.2,-3.3,-7.6,0.6,.,.,.,.
C[n+]1c(-c2ccccc2)cc2c(=Cc3ccc([N+](=O)[O-])cc3)c3ccccc3n21,24.7*,-10.3,37.0*,4.5,46.2*,7.0,-25.3,48.5*
NC(=O)C1CCCN(CC(O)COCc2ccc(Cl)cc2)C1 (stereo not given),78.4*,1.1,28.4*,-2.7,2.0,0.6,-2.3,-1.5
O=c1cc(-c2ccccc2)[nH][nH]1,23.3*,-5.4,58.8*,-0.8,4.3,-2.2,8.0,3.2
COc1cc(N)c2ncccc2c1SC,16.3*,-14.9,44.7*,-1.5,3.0,3.5,-17.4,14.3*
CN(C)c1ccc2nc3ccc(=O)cc-3sc2c1,73.2*,12.4,30.9*,54.9*,12.6,85.3*,-302.8,81.7*
CC1=NN(c2ccccc2)C(=O)/C1=C/c1cccs1,46.1*,9.8,70.5*,17.6,22.1,3.0,-10.8,-1.1
CC(C)(C)OC(=O)N1CCC(CC2CC(c3ccncc3)=NO2)(C(=O)O)CC1 (stereo not given),-2.2,-4.0,-5.5,-0.7,.,.,.,.
O=C(O)c1cccc(-c2ccc(/C=N/NC(=O)c3cccnc3)o2)c1,4.6,3.3,2.5,6.7,.,.,.,.
Oc1ccccc1CNc1cccc2cccnc12,31.1*,-18.7,35.5*,-8.4,5.7,4.6,-16.4,-0.1
COc1cc(N)c2ncccc2c1Br,28.6*,-11.3,76.2*,5.8,50.7*,4.8,-17.4,2.8
Cc1nnc(N/N=C/c2ccc(-c3ccc(Br)cc3)o2)n1N,49.3*,-6.3,56.5*,1.8,1.3,-0.2,0.9,-5.0
Cc1ccccc1NC1=C/C(=N\S(=O)(=O)c2ccc(C(=O)O)cc2)c2ccccc2C1=O,40.1*,-9.2,80.9*,-1.4,75.0*,0.2,-0.9,74.1*
COc1cc(NCc2ccccc2O)c2ncccc2c1,1.3,-1.5,-2.1,0.0,.,.,.,.
